Here are results for eleven compounds from ChEMBL document CHEMBL3797154, “Design and Synthesis of 1-((1,5-Bis(4-chlorophenyl)-2-methyl-1H-pyrrol-3-yl)methyl)-4-methylpiperazine (BM212) and N-Adamantan-2-yl-N'-((E)-3,7-dimethylocta-2,6-dienyl)ethane-1,2-diamine (SQ109) Pyrrole Hybrid Derivatives: Discovery of Potent Antitubercular Agents Effective against …” (J Med Chem, 2016).

What is called MIC is the lowest concentration found to suppress growth. One may read the GI50 as the concentration at which growth is held to half of that of the control.

Data set [1] relates to Mycobacterium tuberculosis. In words: Antimycobacterial activity against Mycobacterium tuberculosis mc'2-7000x assessed as inhibition of mycobacterial growth at 500 ug/ml. Type of data set: functional, organism-based.
For data set [2], the system named is Mycobacterium tuberculosis. As to the kind of experiment: Antimycobacterial activity against Mycobacterium tuberculosis H37Rv ATTC 27294 assessed as inhibition of mycobacterial growth incubated for 7 days. Type of data set: functional. The procedure, abridged:
(§1)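 MIC by HT-SPOTi on Middlebrook 7H10 agar with 0.05% (v/v) glycerol and 10% (v/v) OADC in 96-well format. Compounds dissolved at 50 mg/mL (stock), two-fold serial dilutions, final 500-0.5 µg/mL. Each well spotted with 2 µL early-to-midlog culture (2x10^3 CFU), incubated at 37 °C until distinct spots in control wells. DMSO-only and isoniazid controls; triplicate.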

In data set [3] the test system is Mycobacterium tuberculosis. As to the kind of experiment: Antimycobacterial activity against Mycobacterium tuberculosis mc'2-7000x assessed as inhibition of mycobacterial growth. Type of data set: functional.
Data set [4] in a line: Cytotoxic activity against mouse RAW264.7 cells assessed as reduction in cell viability incubated for 48 hrs by […] based assay. The procedure, abridged: (§2)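 RAW264.7 or THP-1 cells were grown in RPMI-1640 with 10% FBS and seeded at 10^5 cells/mL. Compound was two-fold serially diluted from a 50 mg/mL stock, with a solvent-control row. Plates were held 48 h at 37 °C in 5% CO2. Wells were washed twice with PBS, with centrifugation between washes for THP-1, then given fresh RPMI plus 0.01% […]. After overnight incubation, fluorescence was read at 560/590 nm and GIC50 derived.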

The subject of data set [5] is Mycolicibacterium smegmatis. In words: Antimycobacterial activity against Mycobacterium smegmatis str. MC2 155 ATCC 700084 assessed as inhibition of mycobacterial growth incubated for 24 hrs by MABA method. Type of data set: functional. The note with it: MC2 155 ATCC 700084, 24 h. In general terms: The colour change of resazurin is a common sign of viable cells or microbes.

Data set [6] concerns Mycolicibacterium aurum. In words: Inhibition of multidrug resistance efflux pump in Mycobacterium aurum ATCC 23366 assessed as inhibition of ethidium bromide efflux by measuring relative fluorescence units for ethidium bromide accumulation at 1/4 times MIC incubated for 60 mins by fluorimetric assay. The gist of the method:
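Whole-cell efflux assay: early-log cells (OD600 ~0.8) adjusted to OD600 0.4, washed into PBS; 4-6x10^7 bacteria/mL with 0.4% glucose, 0.5 mg/L ethidium bromide substrate and compound at 1/4x MIC. Fluorescence ex 544/em 590 nm at 37 °C every minute for 60 min; accumulation scored 0-4 by relative fluorescence bands. Verapamil positive, PBS negative control.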

Data set [7] concerns Mycolicibacterium aurum. In words: Antimycobacterial activity against Mycobacterium aurum ATCC 23366 assessed as inhibition of mycobacterial growth incubated for 4 days. Format: functional. The gist of the method:
(§3)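 HT-SPOTi agar dilution: two-fold serial dilutions of compound were mixed into Middlebrook 7H10 agar with 0.05% glycerol and 10% OADC, giving a final range of 500–0.5 µg/mL. Each well was spotted with 2x10^3 CFU of early-to-mid-log culture. Plates were incubated at 35 or 37 °C until spots appeared in control wells. Controls were DMSO-only and isoniazid. The MIC was read, in triplicate.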

Data set [8] deals with Mycobacterium tuberculosis. As to the kind of experiment: Antimycobacterial activity against Mycobacterium tuberculosis H37Rv ATTC 27294 assessed as inhibition of mycobacterial growth at 500 ug/ml incubated for 7 days. Format: functional, organism-based. The procedure, abridged: as §1
The test system of data set [9] is Mycolicibacterium aurum. In words: Antimycobacterial activity against Mycobacterium aurum ATCC 23366 assessed as inhibition of mycobacterial growth at 500 ug/ml incubated for 4 days. Format: functional, organism-based. The procedure, abridged: as §3
Data set [10] in a line: Cytotoxic activity against human THP1 cells assessed as reduction in cell viability incubated for 48 hrs by […] based assay. More on the design: species or system THP-1. The settings on record: for GI50 at 48 h: THP1 cells; for GI50: thp-1, 48 h. The procedure, abridged: as §2
Data set [11] can be described thus: Selectivity index, ratio of GIC50 for cytotoxicity against mouse RAW264.7 cells to MIC for Mycobacterium tuberculosis H37Rv ATTC 27294. The settings on record: read-out: Selectivity Index. Type of data set: toxicity, cell-based. The procedure, abridged: (§4)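 SI = GIC50 / H37Rv MIC (agar spot assay). GIC50 from cells in RPMI-1640 + 10% FBS, 37 °C, 5% CO2; 10^5 cells/mL added to two-fold compound dilutions from 50 mg/mL stock, solvent control row. 48 h exposure, washes (THP-1 centrifuged), fresh medium plus 0.01% […], overnight; fluorescence ex 560/em 590 nm.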

A short description of data set [12]: Selectivity index, ratio of GIC50 for cytotoxicity against human THP1 cells to MIC for Mycobacterium tuberculosis H37Rv ATTC 27294. Format: toxicity, cell-based, THP-1. The settings on record: read-out: Selectivity Index. The gist of the method:
as §4

For data set [13], the system named is Mycobacterium tuberculosis. As to the kind of experiment: Antimicrobial activity against Mycobacterium tuberculosis. Format: functional.

SMILES strings stand for the structures. Values after ≈ are worked out from the molar mass of the structure shown. Active and inactive are the calls of the source. No cut-off for these calls is given here.

In the case of `Cc1cc(/C=N\OCc2ccccc2)c(C)n1-c1ccc(F)cc1`, in data set [1], the “growth inhibition (GI)” value is “inactive”. Moreover, the minimal inhibitory concentration (MIC) in data set [2] (H37Rv ATTC 27294, 168 h) stood at 25 µg/mL (≈ 77.5 µM). The MIC entry in data set [3] was “inactive”.
Take `Cc1cc(CNOCc2ccccc2)c(C)n1-c1ccc(Cl)cc1`: the concentration for 50% growth inhibition (GI50) at 48 h in data set [4] came out at 133 µg/mL (≈ 390 µM); in [10], 67 µg/mL (≈ 197 µM). In addition, the MIC entry in data set [2] and in data set [7] was “inactive” throughout. The minimum inhibitory concentration (MIC) in data set [5] and in data set [3] was above 64 µg/mL throughout. In [6], the Activity stood at 2 RFU. The “growth inhibition (GI)” value in [8] and in [9] was “inactive” throughout.
Regarding `NNC(=O)c1ccncc1` [ISONIAZID], the “growth inhibition (GI)” value in data set [1] is “inactive”. The MIC in data set [2] (H37Rv ATTC 27294, 168 h) turned out to be 0.24 µg/mL (≈ 1.75 µM). Further, in [10], the concentration for 50% growth inhibition (GI50) entry is given as “Not Active”. The MIC result in data set [3] was “inactive”.
In the case of `Cc1cc(CNOCc2ccccc2)c(C)n1-c1ccc(F)cc1`, the concentration for 50% growth inhibition (GI50) at 48 h was 123 µg/mL (≈ 379 µM) in data set [4] and 292 µg/mL (≈ 900 µM) in data set [10]. The MIC in [2] (H37Rv ATTC 27294, 168 h) was above 125 µg/mL; in data set [5], above 64 µg/mL; in data set [3], above 64 µg/mL. In addition, the results for the selectivity ratio in data set [11] and in data set [12] were below 1 and below 2.3, respectively. Further, the Activity in data set [6] turned out to be 4 RFU. Besides, the MIC entry in data set [7] is “inactive”. In addition, the “growth inhibition (GI)” value in data set [9] was “inactive”.
For `Cc1cc(/C=N\OCc2ccccc2)c(C)n1-c1ccc(Cl)cc1`, the GI50 at 48 h in data set [4] is 128 µg/mL (≈ 378 µM); in data set [10], 500 µg/mL (≈ 1480 µM). Moreover, the MIC in data set [2] (H37Rv ATTC 27294, 168 h) is above 125 µg/mL; in [5], above 64 µg/mL; in data set [3], above 64 µg/mL. The Activity in data set [6] was found to be 1 RFU. Moreover, the MIC result in [7] was “inactive”. Moreover, the “growth inhibition (GI)” value in data set [9] is “inactive”. For the same compound, the selectivity ratio in data set [12] was below 4.
With `Cc1cc(CNC2CCCCC2)c(C)n1-c1ccc(Cl)cc1`, the results for the GI50 at 48 h in data set [4] and in data set [10] were 10 µg/mL (≈ 31.6 µM) and 7.4 µg/mL (≈ 23.4 µM), respectively. In addition, the minimum inhibitory concentration (MIC) in data set [2] (H37Rv ATTC 27294, 168 h) is 0.2 µg/mL (≈ 0.631 µM); in [5], 8 µg/mL (≈ 25.2 µM); in [7] (ATCC 23366, 96 h), 7.8 µg/mL (≈ 24.6 µM); in data set [3], 0.5 µg/mL (≈ 1.58 µM). For the same compound, the selectivity ratio was 50 in data set [11] and 37 in [12]. The Activity in [6] came out at 2 RFU.
Turning to `Cc1ccc(CNCc2cc(C)n(-c3ccc(Cl)cc3)c2C)cc1`, the GI50 at 48 h in [4] amounted to 0.1 µg/mL (≈ 0.295 µM); in [10] it was 6.1 µg/mL (≈ 18 µM). Besides, the minimum inhibitory concentration (MIC) in data set [2] (H37Rv ATTC 27294, 168 h) stood at 1 µg/mL (≈ 2.95 µM); in [5], 8 µg/mL (≈ 23.6 µM); in data set [7] (ATCC 23366, 96 h), 1.9 µg/mL (≈ 5.61 µM); in [3] it was 2 µg/mL (≈ 5.9 µM). For the same compound, the selectivity ratio in [11] came out at 0.1; in [12] it was 6.1. Besides, the Activity in data set [6] is 2 RFU.
Regarding `CC(C)=CCC/C(C)=C/CNCCNC1C2CC3CC(C2)CC1C3` (configuration not stated) [SQ109], the minimum inhibitory concentration (MIC) in data set [2] (H37Rv ATTC 27294, 168 h) came to 0.51 µg/mL (≈ 1.54 µM); in data set [5], 4 µg/mL (≈ 12.1 µM); in data set [7] (ATCC 23366, 96 h), 7.8 µg/mL (≈ 23.6 µM); in [13], 0.5 µM (≈ 0.165 µg/mL); in data set [3], 2 µg/mL (≈ 6.05 µM). Also, the Activity in data set [6] stood at 2 RFU. Moreover, the GI50 result in [10] is on record as “Not Active”.
Regarding `Cc1cc(CNCc2ccccc2)c(C)n1-c1ccc(F)cc1`, the GI50 at 48 h in data set [4] stood at 5.6 µg/mL (≈ 18.2 µM); in [10], 28 µg/mL (≈ 90.8 µM). The MIC was 1 µg/mL (≈ 3.24 µM) in [2] (H37Rv ATTC 27294, 168 h); 16 µg/mL (≈ 51.9 µM) in [5]; 7.8 µg/mL (≈ 25.3 µM) in [7] (ATCC 23366, 96 h); 4 µg/mL (≈ 13 µM) in data set [3]. The selectivity ratio in [11] was determined as 5.6; in data set [12], 28. Moreover, the Activity in data set [6] was determined as 1 RFU.
In the case of `Cc1cc(CN2CCN(C3C4CC5CC(C4)CC3C5)CC2)c(C)n1-c1ccc(Cl)cc1` (configuration not stated), the GI50 at 48 h in [4] was found to be 5.7 µg/mL (≈ 13 µM); in data set [10] it was 32 µg/mL (≈ 73 µM). For the same compound, the minimum inhibitory concentration (MIC) was 7.8 µg/mL (≈ 17.8 µM) in data set [2] (H37Rv ATTC 27294, 168 h); 8 µg/mL (≈ 18.3 µM) in [5]; 7.8 µg/mL (≈ 17.8 µM) in data set [7] (ATCC 23366, 96 h); 3.3 µg/mL (≈ 7.53 µM) in [3]. For the same compound, the selectivity ratio was determined as 0.7 in [11] and 4.1 in [12]. Further, the Activity in [6] is 1 RFU.
On to `Cc1cc(CN2CCN(c3ccccc3)CC2)c(C)n1-c1ccc(Cl)cc1`, for which the 50% growth inhibitory concentration (GI50) at 48 h in data set [4] was 33 µg/mL (≈ 86.9 µM); in data set [10], 25 µg/mL (≈ 65.8 µM). The MIC in data set [2] (H37Rv ATTC 27294, 168 h) stood at 7.8 µg/mL (≈ 20.5 µM); in data set [5] it was 32 µg/mL (≈ 84.2 µM); in data set [7] (ATCC 23366, 96 h), 31 µg/mL (≈ 81.6 µM); in [3], 32 µg/mL (≈ 84.2 µM). Also, the values for the selectivity ratio in data set [11] and in data set [12] were 4.2 and 3.2, respectively. For the same compound, in data set [6], the Activity worked out at 1 RFU.
